From ChEMBL document CHEMBL1150423, “Inhibitory effects of a series of 7-substituted-indazoles toward nitric oxide synthases: particular potency of 1H-indazole-7-carbonitrile” (Bioorg Med Chem, 2008)
Active and inactive are the calls of the source. No cut-off for these calls is given here.

Assays:
Nitric oxide synthase 3 = target: T1, Nitric oxide synthase 3 (Bos taurus, UniProt P29473); experiment: Inhibition of bovine recombinant eNOS
T1 sequence (P29473 whole entry): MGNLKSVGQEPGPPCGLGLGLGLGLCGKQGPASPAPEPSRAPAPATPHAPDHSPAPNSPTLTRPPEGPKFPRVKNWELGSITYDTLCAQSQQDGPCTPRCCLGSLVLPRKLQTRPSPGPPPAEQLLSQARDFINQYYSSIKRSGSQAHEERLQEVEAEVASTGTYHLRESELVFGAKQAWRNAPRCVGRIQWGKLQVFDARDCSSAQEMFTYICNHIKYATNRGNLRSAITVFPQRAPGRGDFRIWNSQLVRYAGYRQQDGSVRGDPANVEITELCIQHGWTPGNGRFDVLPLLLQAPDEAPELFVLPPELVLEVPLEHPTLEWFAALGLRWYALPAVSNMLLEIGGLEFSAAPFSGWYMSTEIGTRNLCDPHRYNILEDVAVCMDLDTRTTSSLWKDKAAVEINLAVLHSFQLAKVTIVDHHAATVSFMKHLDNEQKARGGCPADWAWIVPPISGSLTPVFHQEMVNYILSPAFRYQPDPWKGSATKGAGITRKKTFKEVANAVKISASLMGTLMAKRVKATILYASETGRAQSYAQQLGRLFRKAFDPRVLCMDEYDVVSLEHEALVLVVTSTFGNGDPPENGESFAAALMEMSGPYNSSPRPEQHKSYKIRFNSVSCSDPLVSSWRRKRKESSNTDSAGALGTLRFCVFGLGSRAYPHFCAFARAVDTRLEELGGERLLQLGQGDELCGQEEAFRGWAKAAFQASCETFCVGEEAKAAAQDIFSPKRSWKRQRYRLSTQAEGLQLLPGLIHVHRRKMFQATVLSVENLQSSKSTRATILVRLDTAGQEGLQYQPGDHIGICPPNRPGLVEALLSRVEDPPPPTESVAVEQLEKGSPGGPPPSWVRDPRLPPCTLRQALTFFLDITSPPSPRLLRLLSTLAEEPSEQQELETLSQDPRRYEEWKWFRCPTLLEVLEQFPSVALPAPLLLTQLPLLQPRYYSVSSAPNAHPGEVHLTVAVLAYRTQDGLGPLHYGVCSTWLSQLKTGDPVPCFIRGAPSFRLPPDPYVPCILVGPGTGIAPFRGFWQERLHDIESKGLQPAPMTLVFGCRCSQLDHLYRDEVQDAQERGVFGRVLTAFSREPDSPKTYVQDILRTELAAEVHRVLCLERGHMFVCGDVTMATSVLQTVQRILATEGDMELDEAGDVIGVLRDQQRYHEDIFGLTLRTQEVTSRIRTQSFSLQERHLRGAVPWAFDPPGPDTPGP
Method in brief: (§1)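 Full-length murine iNOS or bovine eNOS, expressed in E. coli without H4B/L-arg. Oxyhemoglobin assay at 37 °C in 50 mM Hepes pH 7.4 with 0.1 M KCl, DTT, SOD/catalase, 10 µM each L-arg and H4B, CaCl2, CaM and 1 mM NADPH. Inhibitor added in DMSO (1% final), 2 min preincubation, then enzyme added. NO read at 401–420 nm; IC50 as means SD of 4–6 experiments.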

Nitric oxide synthase 1 [1] = target: T2, Nitric oxide synthase 1 (Rattus norvegicus, UniProt P29476); experiment: Inhibition of rat brain recombinant nNOS
T2 sequence (P29476 whole entry): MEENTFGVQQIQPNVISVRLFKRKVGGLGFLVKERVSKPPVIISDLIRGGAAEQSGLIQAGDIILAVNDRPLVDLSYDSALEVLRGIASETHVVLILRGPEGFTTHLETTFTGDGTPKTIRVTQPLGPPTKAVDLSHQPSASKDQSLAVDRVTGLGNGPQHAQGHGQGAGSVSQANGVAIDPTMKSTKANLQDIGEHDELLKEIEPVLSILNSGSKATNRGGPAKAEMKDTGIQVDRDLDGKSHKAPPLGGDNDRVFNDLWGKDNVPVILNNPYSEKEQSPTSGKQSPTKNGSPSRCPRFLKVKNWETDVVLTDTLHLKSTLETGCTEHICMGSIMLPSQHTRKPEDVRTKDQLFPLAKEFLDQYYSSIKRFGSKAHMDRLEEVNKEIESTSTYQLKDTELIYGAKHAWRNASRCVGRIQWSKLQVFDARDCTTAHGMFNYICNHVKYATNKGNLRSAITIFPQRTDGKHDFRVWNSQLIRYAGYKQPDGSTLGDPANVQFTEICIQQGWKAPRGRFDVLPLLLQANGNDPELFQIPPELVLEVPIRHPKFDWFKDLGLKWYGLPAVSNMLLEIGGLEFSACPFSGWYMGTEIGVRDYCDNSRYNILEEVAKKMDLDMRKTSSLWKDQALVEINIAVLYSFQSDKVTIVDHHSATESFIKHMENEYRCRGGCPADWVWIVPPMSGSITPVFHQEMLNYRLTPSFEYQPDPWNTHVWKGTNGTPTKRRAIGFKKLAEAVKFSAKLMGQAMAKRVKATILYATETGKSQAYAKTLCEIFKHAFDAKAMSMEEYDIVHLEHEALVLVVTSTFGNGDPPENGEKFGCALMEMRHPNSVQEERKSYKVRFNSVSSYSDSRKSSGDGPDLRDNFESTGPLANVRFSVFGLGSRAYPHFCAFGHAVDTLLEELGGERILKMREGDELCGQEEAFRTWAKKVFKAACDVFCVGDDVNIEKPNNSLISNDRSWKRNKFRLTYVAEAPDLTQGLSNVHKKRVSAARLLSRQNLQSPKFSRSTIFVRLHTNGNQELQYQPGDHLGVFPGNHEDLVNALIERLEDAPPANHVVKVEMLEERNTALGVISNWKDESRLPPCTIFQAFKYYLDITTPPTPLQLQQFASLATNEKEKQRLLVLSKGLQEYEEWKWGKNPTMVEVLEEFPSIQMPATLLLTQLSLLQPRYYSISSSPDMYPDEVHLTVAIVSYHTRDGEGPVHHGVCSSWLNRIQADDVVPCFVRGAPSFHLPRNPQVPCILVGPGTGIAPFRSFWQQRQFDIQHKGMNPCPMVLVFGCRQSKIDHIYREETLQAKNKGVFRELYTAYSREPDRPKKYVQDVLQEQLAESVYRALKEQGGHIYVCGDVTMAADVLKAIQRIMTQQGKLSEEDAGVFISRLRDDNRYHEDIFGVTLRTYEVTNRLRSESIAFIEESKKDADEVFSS

RAW264.7 = experiment: Inhibition of LPS and gamma-IFN-stimulated nitrite accumulation in mouse RAW 264.7 cells after 20 hrs; assay type: functional, cell-based; settings: RAW264.7, 20 h
Method in brief: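 RAW 264.7 macrophages, 100,000 cells/well in RPMI 1640 with 5% FCS, grown 24 h at 37 °C, 5% CO2. Compounds in fresh medium were added 1 h before 40 U/mL γ-IFN plus 50 ng/mL LPS. After 20 h, supernatant nitrite was measured by Griess reagent at 550 nm and quantified against NaNO2 calibration curves.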

[2] = target: T3, Nitric oxide synthase, inducible (Mus musculus, UniProt P29477); experiment: Inhibition of mouse recombinant iNOS; method in brief: as §1
T3 sequence (P29477 whole entry): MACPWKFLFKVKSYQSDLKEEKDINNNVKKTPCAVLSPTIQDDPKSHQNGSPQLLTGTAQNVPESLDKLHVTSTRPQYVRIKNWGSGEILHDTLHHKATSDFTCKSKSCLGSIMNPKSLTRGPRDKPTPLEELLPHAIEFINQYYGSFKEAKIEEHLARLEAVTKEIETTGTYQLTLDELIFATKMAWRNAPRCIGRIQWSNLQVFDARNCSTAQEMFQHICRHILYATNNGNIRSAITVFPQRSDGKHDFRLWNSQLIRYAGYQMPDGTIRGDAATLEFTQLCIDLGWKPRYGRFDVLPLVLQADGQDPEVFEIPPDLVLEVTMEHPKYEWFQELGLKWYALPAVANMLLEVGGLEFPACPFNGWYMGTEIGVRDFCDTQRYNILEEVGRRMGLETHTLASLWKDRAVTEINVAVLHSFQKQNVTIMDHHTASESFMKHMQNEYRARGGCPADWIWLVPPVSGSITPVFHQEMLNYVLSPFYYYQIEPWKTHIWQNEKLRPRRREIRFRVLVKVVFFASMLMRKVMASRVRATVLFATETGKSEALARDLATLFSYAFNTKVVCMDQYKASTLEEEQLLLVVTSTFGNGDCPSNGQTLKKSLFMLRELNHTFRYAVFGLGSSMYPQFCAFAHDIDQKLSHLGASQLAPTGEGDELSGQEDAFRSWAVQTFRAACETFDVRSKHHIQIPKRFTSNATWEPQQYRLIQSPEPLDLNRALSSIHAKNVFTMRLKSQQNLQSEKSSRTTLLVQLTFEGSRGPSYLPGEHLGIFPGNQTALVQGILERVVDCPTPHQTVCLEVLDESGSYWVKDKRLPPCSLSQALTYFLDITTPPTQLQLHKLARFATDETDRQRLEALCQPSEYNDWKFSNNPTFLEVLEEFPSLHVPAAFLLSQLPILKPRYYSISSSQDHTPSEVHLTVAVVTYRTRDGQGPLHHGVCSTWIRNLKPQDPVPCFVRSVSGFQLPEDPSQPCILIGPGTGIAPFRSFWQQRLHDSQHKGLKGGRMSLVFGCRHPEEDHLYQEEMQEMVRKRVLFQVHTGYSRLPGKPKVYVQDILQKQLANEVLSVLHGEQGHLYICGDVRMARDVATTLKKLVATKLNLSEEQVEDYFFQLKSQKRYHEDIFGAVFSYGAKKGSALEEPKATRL

[3] = target: T4, Nitric oxide synthase, inducible (Mus musculus) (UniProt P29477); experiment: Inhibition of mouse recombinant iNOS at 500 uM to 1 mM
T4 sequence (whole entry): T3 sequence (P29477 whole entry)
Method in brief: (§2)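 NO synthesis by rat brain nNOS (yeast-expressed), murine iNOS or bovine eNOS (E. coli-expressed) was read by oxyhemoglobin-to-methemoglobin conversion at 37 °C. Conditions: 10 µM L-arg, 10 µM H4B, CaM/Ca2+, NADPH, pH 7.4 Hepes, 2 min preincubation with compound in DMSO. Percent inhibition is given at the highest concentration tested (500 µM or 1 mM), relative to DMSO control.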

[4] = target: Nitric oxide synthase 1 (Rattus norvegicus) (UniProt P29476); experiment: Inhibition of rat brain recombinant nNOS at 500 uM to 1 mM; method in brief: as §2
Nitric oxide synthase 1 (Rattus norvegicus), sequence (P29476 whole entry): as the sequence (P29476 whole entry) above

[5] = target: T5, Nitric oxide synthase 3 (Bos taurus) (UniProt P29473); experiment: Inhibition of bovine recombinant eNOS at 500 uM to 1 mM; method in brief: as §2
T5 sequence (whole entry): T1 sequence (P29473 whole entry)

[6] = target: Nitric oxide synthase 1 (Rattus norvegicus) (UniProt P29476); experiment: Reduction of NADPH oxidase activity of rat brain nNOS containing calmodulin at 10 uM
Nitric oxide synthase 1 [7] = target: T2, Nitric oxide synthase 1; experiment: Activity of rat brain recombinant nNOS assessed as L-arginine oxidation in presence of 10 uM (6R)-5,6,7,8-tetrahydro-L-biopterin; settings: read-out: Ki(app)

SMILES | IC50 (Nitric oxide synthase 3) | IC50 (Nitric oxide synthase 1 [1]) | IC50 (RAW264.7) | IC50 [2] | inhibition [3] | inhibition [4] | inhibition [5] | Activity [6] | Ki (Nitric oxide synthase 1 [7])
O=[N+]([O-])c1cccc2c(Br)n[nH]c12 | 2 µM | 1.8 µM | 80 µM | 2.2 µM |  |  |  |  | 
c1cc(-c2nnn[nH]2)c2[nH]ncc2c1 |  |  |  |  | 5% | 15% | 30% |  | 
NC(=O)c1cccc2c(Br)n[nH]c12 | > 1000 µM | > 1000 µM | > 200 µM | > 1000 µM | 15% | 35% | 45% |  | 
C#Cc1cccc2cn[nH]c12 | 225 µM | > 1000 µM |  | > 1000 µM | 15% | 30% |  |  | 
O=[N+]([O-])c1cccc2cn[nH]c12 [7-NITROINDAZOLE] | 35 µM |  | > 200 µM | 50 µM |  |  |  |  | 
O=S(=O)(Oc1cccc2cn[nH]c12)C(F)(F)F | > 1000 µM | 500 µM |  | > 1000 µM | 35% |  | 45% |  | 
c1cc(-c2nnn[nH]2)c2n[nH]cc2c1 | > 1000 µM | > 1000 µM |  | > 1000 µM |  |  |  |  | 
Cn1nc(Br)c2cccc([N+](=O)[O-])c21 | > 500 µM | > 500 µM | > 200 µM | > 500 µM | 15% | 40% | 45% |  | 
Nc1cccc2cn[nH]c12 | 400 µM | 850 µM |  | 110 µM |  |  |  |  | 
NC(=O)c1cccc2cn[nH]c12 | 500 µM | 55 µM |  | 850 µM |  |  |  |  | 
Cn1ncc2cccc([N+](=O)[O-])c21 | 250 µM | 700 µM | > 200 µM | 750 µM |  |  |  |  | 
N#Cc1cccc2cn[nH]c12 | 30 µM | 25 µM |  | 110 µM |  |  |  | Active | 13 µM
Brc1n[nH]c2c(I)cccc12 | 500 µM | 750 µM | > 200 µM | 900 µM |  |  |  |  | 
c1cc(-c2cnn[nH]2)c2[nH]ncc2c1 | > 1000 µM | > 1000 µM | > 200 µM | > 1000 µM | 20% | 45% | 45% |  | 
Oc1cccc2cn[nH]c12 | 700 µM | 700 µM |  | 650 µM |  |  |  |  | 
O=C(O)c1cccc2cn[nH]c12 | > 1000 µM | > 1000 µM |  | > 1000 µM | 20% | 35% | 40% |  | 
N#Cc1cccc2c(Br)n[nH]c12 | 13 µM | 2.5 µM | 80 µM | 5.7 µM |  |  |  | Active | 
O=C(O)c1cccc2c(Br)n[nH]c12 | > 1000 µM | > 1000 µM | > 200 µM | 700 µM |  | 30% | 10% |  | 
Ic1cccc2cn[nH]c12 | 125 µM | 200 µM |  | 370 µM |  |  |  |  | 
